Results: article PMC4120261 (Biofouling, 2013)
pIC50: −log10 of the molar value.

Columns and labels:
WspR = WspR (Pseudomonas aeruginosa, UniProt Q9HXT9); assay: EnzChek pyrophosphate assay; type: biochemical
Method in brief: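 C-terminally 6×His-tagged WspR is expressed in E. coli BL21(DE3) in LB with 100 μg ml−1 ampicillin at 37 °C, then induced at A600 1.0 with 1 mM IPTG at 18 °C for 12–16 h. Cells are sonicated and the protein is purified by IMAC (500 mM imidazole elution), then Superdex 200 SEC in 25 mM Tris-HCl pH 7.4, 100 mM NaCl, 1 mM DTT. Pyrophosphate released from GTP-to-c-di-GMP conversion is read by EnzChek.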

tDGC-R158A = tDGC-R158A (Thermotoga maritima, UniProt Q9X2A8, R158A); assay: EnzChek pyrophosphate assay; type: biochemical; conditions: substrate GTP
Method in brief: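 C-terminally 6×His-tagged T. maritima tDGC-R158A is expressed in E. coli BL21(DE3) with kanamycin at 37 °C and induced at OD600 0.8 with 0.8 mM IPTG at 25 °C for 4 h. It is French-press lysed and purified on Ni-NTA with a 20–500 mM imidazole gradient in Tris-HCl pH 8.0. Pyrophosphate from GTP conversion is read by a high-throughput-adapted EnzChek assay, giving % inhibition versus untreated enzyme.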

SMILES | pIC50 (WspR) | % Inhibition of tDGC-R158A (tDGC-R158A; 100 µM) | % Inhibition of tDGC-R158A (tDGC-R158A; 200 µM)
CCOc1ccc(/C=N/NC(=O)c2cc(O)c(O)c(O)c2)cc1CN1CC2CC(C1)c1cccc(=O)n1C2 (stereo not drawn) [LP 3134, N′-((1E)-{4-ethoxy-3-[(8-oxo-1,5,6,8-tetrahydro-2H-1,5-methanopyrido[1,2-a][1,5]diazocin-3(4H)-yl)methyl]phenyl}methylene)-3,4,5-trihydroxybenzohydrazide] | 4.35 | 72.1% | –
CC(=O)c1c(O)c(C)c(O)c(Cc2c(O)c3c(c(C(=O)/C=C/c4ccccc4)c2O)OC(C)(C)C=C3)c1O [LP 1062, (E)-1-[6-[(3-acetyl-2,4,6-trihydroxy-5-methylphenyl)methyl]-5,7-dihydroxy-2,2-dimethyl-2H-1-benzopyran-8-yl]-3-phenyl-2-propen-1-one] | 4.14 | – | –
Cc1cc2c(C(C)C)c(O)c(O)c(C=O)c2c(O)c1-c1c(C)cc2c(C(C)C)c(O)c(O)c(C=O)c2c1O [LP 3145, 1,1′,6,6′,7,7′-hexahydroxy-5,5′-diisopropyl-3,3′-dimethyl-2,2′-binaphthalene-8,8′-dicarbaldehyde] | 4.15 | – | –
CN(CCCn1c2c(c(=O)[nH]c1=O)CSCC2)S(=O)(=O)c1ccc(N)cc1 [LP 4010] | 3.99 | – | 20.5%
